Data: ChEMBL document CHEMBL1145780, “Evaluation of the first cytostatically active 1-aza-9-oxafluorenes as novel selective CDK1 inhibitors with P-glycoprotein modulating properties” (J Med Chem, 2003)

Key:
[1] = target: T1, ATP-dependent translocase ABCB1 (Homo sapiens, UniProt P08183); experiment: Inhibition of membrane efflux pump P-glycoprotein at 7 uM; format: functional
In short: (§1)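 Rhodamine 123 uptake in L5178Y mouse T-cell lymphoma parental cells and the L5178YvMDR subline transfected with human MDR-1, at 2 × 10⁶ cells/mL in serum-free McCoy's 5A. Cells were preincubated with compound at room temperature, then given 5.2 μM rhodamine 123 (final) for 20 min at 37 °C and washed twice in PBS. Fluorescence of 1 × 10⁴ cells was read by flow cytometry. R = (MDR treated/untreated)/(parental treated/untreated), mean of two determinations.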

[2] = target: Cyclin-dependent kinase 5/CDK5 activator 1 (Homo sapiens) (UniProt Q00535+Q15078); experiment: Inhibition of Cyclin-dependent kinase 5 (CDK5) at 10 uM; format: protein-complex assay
In short: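 Recombinant GST-tagged mammalian CDK5 and p25 mixed in equal amounts and purified. Assayed in the same homogenization buffer as CDK1/cyclin B (Mops pH 7.2, Mg2+, EGTA, DTT, phosphatase inhibitors) at 30 °C with 15 μM final ATP for 10 min. Phosphate incorporation measured with blanks subtracted. Percent inhibition at 10 μM test concentration, mean of two determinations.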

IGROV-1 = experiment: Inhibition of ovarian cancer IGROVI cell proliferation; format: functional; details: Homo sapiens
In short: (§2)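 NCI in vitro antitumour screen across 60 human tumour cell lines, run as a sulforhodamine B protein cytotoxicity assay. Values are log GI50, mean of two determinations. The panel mean-graph midpoint (MG_MID) summarises all 60 lines, and the ovarian IGROV1 line is reported individually.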

Tumor Cell line = experiment: Cytostatic activity in performed screen of NCI 60 cell lines, mean graph midpoint; format: functional; details: Homo sapiens; in short: as §2
[3] = target: Cyclin-dependent kinase 1/cyclin B (Homo sapiens, UniProt P06493+P14635+Q8WWL7+O95067); experiment: Inhibition of Cyclin-dependent kinase 1-cyclin B from M phase starfish (Marthasterias glacialis) oocytes (inactive); format: cell-based, Asteroidea; details: oocyte
[4] = target: T1, ATP-dependent translocase ABCB1; experiment: Inhibition of P-glycoprotein, MDR-1, expressed in mouse T-cell lymphoma cell line at 70 uM; format: functional, cell-based; in short: as §1
[5] = target: Cyclin-dependent kinase 1/cyclin B (Homo sapiens, UniProt O95067+P06493+P14635+Q8WWL7); experiment: Inhibition of Cyclin-dependent kinase 1-cyclin B from M phase starfish (Marthasterias glacialis) oocytes; format: cell-based, Asteroidea, Oocyte
Cyclin-dependent kinase 1/cyclin B (Homo sapiens, UniProt O95067+P06493+P14635+Q8WWL7), sequence (P06493 whole entry): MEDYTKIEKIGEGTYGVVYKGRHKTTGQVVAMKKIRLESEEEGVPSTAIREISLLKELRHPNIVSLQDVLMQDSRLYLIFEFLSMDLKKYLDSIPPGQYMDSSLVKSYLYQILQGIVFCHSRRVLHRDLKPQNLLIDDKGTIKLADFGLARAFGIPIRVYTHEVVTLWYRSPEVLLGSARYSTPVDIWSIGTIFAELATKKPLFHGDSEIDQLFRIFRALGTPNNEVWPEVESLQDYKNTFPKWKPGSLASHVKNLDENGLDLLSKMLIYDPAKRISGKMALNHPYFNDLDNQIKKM
Cyclin-dependent kinase 1/cyclin B (Homo sapiens, UniProt O95067+P06493+P14635+Q8WWL7), sequence (P14635 whole entry): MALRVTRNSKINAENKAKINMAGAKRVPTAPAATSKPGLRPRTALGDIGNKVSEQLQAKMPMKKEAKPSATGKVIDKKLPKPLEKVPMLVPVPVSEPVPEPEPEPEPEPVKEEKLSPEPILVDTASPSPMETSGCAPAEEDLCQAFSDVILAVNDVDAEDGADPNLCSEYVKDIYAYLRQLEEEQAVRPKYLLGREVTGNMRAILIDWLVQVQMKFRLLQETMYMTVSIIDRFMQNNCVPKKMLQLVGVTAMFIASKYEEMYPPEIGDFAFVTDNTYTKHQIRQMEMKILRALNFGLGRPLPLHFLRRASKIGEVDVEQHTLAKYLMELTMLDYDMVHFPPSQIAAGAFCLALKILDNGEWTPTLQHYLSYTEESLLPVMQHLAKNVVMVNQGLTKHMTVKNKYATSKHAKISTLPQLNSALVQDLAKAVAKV
Cyclin-dependent kinase 1/cyclin B (Homo sapiens, UniProt O95067+P06493+P14635+Q8WWL7), sequence (Q8WWL7 whole entry): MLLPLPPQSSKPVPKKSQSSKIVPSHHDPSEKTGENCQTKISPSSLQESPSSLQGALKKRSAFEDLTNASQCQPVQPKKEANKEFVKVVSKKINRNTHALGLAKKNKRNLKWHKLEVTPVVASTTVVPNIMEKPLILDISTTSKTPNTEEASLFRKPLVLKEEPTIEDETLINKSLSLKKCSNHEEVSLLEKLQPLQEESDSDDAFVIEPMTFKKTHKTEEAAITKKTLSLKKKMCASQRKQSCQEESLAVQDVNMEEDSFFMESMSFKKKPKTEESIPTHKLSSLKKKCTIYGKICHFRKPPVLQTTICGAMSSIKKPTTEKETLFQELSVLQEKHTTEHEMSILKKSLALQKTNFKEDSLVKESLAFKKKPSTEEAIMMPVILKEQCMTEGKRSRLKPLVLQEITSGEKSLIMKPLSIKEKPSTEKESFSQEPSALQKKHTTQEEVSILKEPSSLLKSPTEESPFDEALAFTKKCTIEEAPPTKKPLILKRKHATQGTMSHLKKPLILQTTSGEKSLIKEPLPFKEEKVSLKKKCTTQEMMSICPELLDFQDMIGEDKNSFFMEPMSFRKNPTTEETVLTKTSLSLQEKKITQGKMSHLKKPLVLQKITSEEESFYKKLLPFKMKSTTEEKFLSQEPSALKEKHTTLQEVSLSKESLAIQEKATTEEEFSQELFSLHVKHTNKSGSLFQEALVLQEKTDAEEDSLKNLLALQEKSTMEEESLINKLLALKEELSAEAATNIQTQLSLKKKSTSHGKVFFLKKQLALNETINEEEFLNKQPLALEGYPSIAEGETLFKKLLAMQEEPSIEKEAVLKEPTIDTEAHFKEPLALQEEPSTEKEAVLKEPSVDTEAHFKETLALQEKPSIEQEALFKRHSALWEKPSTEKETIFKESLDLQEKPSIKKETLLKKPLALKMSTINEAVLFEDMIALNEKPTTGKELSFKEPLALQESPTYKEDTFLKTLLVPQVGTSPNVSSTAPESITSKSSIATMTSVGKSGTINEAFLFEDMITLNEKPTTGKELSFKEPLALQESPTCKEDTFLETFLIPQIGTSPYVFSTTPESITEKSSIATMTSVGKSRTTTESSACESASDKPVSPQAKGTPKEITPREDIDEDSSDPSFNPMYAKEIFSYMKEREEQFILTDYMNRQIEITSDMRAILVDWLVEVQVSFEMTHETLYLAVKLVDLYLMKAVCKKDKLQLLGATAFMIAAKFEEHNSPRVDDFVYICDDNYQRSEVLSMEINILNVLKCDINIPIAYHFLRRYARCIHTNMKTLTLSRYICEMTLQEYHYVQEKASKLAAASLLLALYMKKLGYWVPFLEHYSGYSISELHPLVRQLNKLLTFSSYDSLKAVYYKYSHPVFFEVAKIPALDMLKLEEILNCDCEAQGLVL
Cyclin-dependent kinase 1/cyclin B (Homo sapiens, UniProt O95067+P06493+P14635+Q8WWL7), sequence (O95067 whole entry): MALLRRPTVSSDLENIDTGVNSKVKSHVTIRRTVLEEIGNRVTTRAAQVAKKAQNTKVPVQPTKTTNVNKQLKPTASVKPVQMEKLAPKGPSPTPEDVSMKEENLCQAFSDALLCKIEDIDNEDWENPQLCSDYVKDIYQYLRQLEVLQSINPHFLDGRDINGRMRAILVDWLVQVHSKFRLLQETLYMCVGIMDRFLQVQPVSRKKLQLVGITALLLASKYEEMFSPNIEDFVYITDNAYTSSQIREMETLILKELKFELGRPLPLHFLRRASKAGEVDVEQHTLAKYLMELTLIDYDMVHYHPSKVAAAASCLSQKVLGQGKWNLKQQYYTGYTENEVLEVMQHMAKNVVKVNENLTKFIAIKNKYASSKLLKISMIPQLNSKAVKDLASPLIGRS

Cyclin-dependent kinase 5/CDK5 activator 1 (Homo sapiens), sequence (Q00535 whole entry): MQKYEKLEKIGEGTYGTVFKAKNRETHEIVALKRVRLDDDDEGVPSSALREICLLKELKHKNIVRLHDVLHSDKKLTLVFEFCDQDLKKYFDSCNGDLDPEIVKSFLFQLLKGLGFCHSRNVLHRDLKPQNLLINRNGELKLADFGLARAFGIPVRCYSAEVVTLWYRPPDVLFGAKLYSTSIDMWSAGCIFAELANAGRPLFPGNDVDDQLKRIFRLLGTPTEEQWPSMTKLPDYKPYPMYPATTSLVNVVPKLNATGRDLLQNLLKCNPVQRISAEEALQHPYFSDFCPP
Cyclin-dependent kinase 5/CDK5 activator 1 (Homo sapiens), sequence (Q15078 99-307 partner limits assumed): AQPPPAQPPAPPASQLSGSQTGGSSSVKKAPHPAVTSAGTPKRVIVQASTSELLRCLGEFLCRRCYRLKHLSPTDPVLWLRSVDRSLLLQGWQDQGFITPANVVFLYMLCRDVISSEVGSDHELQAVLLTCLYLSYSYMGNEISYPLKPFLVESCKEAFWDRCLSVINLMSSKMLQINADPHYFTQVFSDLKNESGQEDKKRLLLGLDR
T1 sequence (P08183 whole entry): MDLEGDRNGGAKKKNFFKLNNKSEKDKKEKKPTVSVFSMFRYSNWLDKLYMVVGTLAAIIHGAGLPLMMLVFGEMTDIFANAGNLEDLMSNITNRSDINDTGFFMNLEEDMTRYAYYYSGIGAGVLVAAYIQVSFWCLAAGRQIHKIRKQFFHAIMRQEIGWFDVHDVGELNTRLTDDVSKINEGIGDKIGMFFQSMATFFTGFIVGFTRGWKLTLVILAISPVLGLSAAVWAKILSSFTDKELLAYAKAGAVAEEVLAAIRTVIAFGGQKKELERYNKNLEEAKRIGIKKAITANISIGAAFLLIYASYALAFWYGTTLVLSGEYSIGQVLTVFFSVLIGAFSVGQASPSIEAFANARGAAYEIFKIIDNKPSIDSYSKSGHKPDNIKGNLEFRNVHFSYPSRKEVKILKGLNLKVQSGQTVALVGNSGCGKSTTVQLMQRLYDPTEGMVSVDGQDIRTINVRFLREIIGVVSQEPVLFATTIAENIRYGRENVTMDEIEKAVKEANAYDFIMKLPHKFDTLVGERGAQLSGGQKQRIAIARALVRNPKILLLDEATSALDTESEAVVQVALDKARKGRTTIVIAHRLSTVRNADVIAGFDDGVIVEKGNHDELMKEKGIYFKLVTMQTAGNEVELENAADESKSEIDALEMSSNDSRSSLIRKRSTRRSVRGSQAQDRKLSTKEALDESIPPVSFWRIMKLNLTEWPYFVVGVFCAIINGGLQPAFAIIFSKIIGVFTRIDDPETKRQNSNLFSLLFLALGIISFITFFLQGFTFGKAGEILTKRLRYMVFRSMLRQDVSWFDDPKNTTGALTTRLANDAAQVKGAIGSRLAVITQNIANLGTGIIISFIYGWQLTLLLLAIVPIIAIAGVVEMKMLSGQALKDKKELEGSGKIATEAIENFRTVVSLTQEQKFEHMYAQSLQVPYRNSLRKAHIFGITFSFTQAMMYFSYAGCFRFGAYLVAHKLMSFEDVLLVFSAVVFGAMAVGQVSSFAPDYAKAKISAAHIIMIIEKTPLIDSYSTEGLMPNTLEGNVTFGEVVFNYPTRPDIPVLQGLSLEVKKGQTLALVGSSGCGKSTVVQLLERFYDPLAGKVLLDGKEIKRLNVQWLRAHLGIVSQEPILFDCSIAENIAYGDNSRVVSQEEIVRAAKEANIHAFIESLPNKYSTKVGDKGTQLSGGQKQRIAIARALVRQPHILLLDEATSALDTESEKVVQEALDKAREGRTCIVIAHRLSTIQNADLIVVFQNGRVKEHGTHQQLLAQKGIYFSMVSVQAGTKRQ
Cyclin-dependent kinase 1/cyclin B (Homo sapiens, UniProt P06493+P14635+Q8WWL7+O95067), sequence (P06493 whole entry): as the sequence (P06493 whole entry) above
Cyclin-dependent kinase 1/cyclin B (Homo sapiens, UniProt P06493+P14635+Q8WWL7+O95067), sequence (P14635 whole entry): as the sequence (P14635 whole entry) above
Cyclin-dependent kinase 1/cyclin B (Homo sapiens, UniProt P06493+P14635+Q8WWL7+O95067), sequence (Q8WWL7 whole entry): as the sequence (Q8WWL7 whole entry) above
Cyclin-dependent kinase 1/cyclin B (Homo sapiens, UniProt P06493+P14635+Q8WWL7+O95067), sequence (O95067 whole entry): as the sequence (O95067 whole entry) above

Inhibitory activity ratio [1] | inhibition [2] [%] | IC50 [3] | Inhibitory activity ratio [4] | IC50 [5] [µM] | SMILES | GI50 (IGROV-1) [µM] | GI50 (Tumor Cell line) [µM]
1.18 | 3 | Not Active | 4.77 | – | CCOC(=O)c1cnc2oc3ccc(O)cc3c2c1C | 79.4 | 79.4
1.26 | 15 | – | 6.74 | 4.2 | CC(=O)c1cnc2oc3ccc(O)cc3c2c1-c1ccccc1 | 5.01 | 31.6
– | – | – | – | – | CCOC(=O)c1cnc2oc3ccc(OC(C)=O)cc3c2c1-c1ccccc1 | > 100 | –
– | 10 | Not Active | – | – | CC(=O)c1cnc2oc3ccc(O)cc3c2c1C | > 100 | > 100
9.5 | 6 | – | 9.14 | 28.8 | CCOC(=O)c1cnc2oc3ccc(O)cc3c2c1-c1ccccc1 | 2.51 | 31.6
